# Experimental data as given in ChEMBL document CHEMBL4689842, “EUbOPEN Chemogenomics Library wave 1” (2021).
# Test system: Fibroblast
# Assay: Multiplex assay against human fibroblast
# Format: toxicity, cell-based
# Summary of the method: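 Imaging took place on a CQ1 microscope at 37°C and 5% CO2 once compound had been added to live cells stained at seeding with Hoechst33342, BioTracker Green Microtubule Cytoskeleton Dye, MitoTracker Red and Annexin V Alexa Fluor 680. CellPathfinder machine-learning gating classed cells as Hoechst high-intensity objects or normal cells, classed normal cells as having healthy, pyknosed or fragmented nuclei, and classed pyknosed cells as mitotic or apoptotic. Tubulin, mitochondrial-mass and membrane-permeability phenotypes are per cents of the healthy-nucleus cells.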
# [1] = 12 h, 1 µM, compound concentration 1 uM, replicate 1
# [2] = 12 h, 1 µM, compound concentration 1 uM, replicate 2
# [3] = 12 h, 10 µM, compound concentration 10 uM, replicate 1
# [4] = 12 h, 10 µM, compound concentration 10 uM, replicate 2
# [5] = 24 h, 1 µM, compound concentration 1 uM, replicate 1
# [6] = 24 h, 1 µM, compound concentration 1 uM, replicate 2
# [7] = 24 h, 10 µM, compound concentration 10 uM, replicate 1
# [8] = 24 h, 10 µM, compound concentration 10 uM, replicate 2
# [9] = 48 h, 1 µM, compound concentration 1 uM, replicate 1
# [10] = 48 h, 1 µM, compound concentration 1 uM, replicate 2
# [11] = 48 h, 10 µM, compound concentration 10 uM, replicate 1
# [12] = 48 h, 10 µM, compound concentration 10 uM, replicate 2
compound,measurement,setting,value
Cc1cc(C)c(S(=O)(=O)N(Cc2ccc(-c3cccc(S(C)(=O)=O)c3)cc2)Cc2ccc(C(F)(F)F)o2)c(C)c1,Population Apoptotic (%),[1],68%
same,Population Fragmented Nuclei (%),[1],20%
same,Population Healthy Nuclei (%),[1],45%
same,Population Hoechst High Intensity Objects (%),[1],8%
same,Population Membrane Permeable-Phenotype (%),[1],19%
same,Population Mitochondria Different-Phenotype (%),[1],8%
same,Population Mitotic Cells (%),[1],32%
same,Population Normal (%),[1],91%
same,Population Pyknosed Nuclei (%),[1],34%
same,Population Tubulin-Different-Phenotype (%),[1],55%
same,Total Cell Count,[1],161
same,Population Apoptotic (%),[2],66%
same,Population Fragmented Nuclei (%),[2],15%
same,Population Healthy Nuclei (%),[2],80%
same,Population Hoechst High Intensity Objects (%),[2],6%
same,Population Membrane Permeable-Phenotype (%),[2],3%
same,Population Mitochondria Different-Phenotype (%),[2],21%
same,Population Mitotic Cells (%),[2],33%
same,Population Normal (%),[2],93%
same,Population Pyknosed Nuclei (%),[2],3%
same,Population Tubulin-Different-Phenotype (%),[2],27%
same,Total Cell Count,[2],72
same,Population Apoptotic (%),[3],51%
same,Population Fragmented Nuclei (%),[3],40%
same,Population Healthy Nuclei (%),[3],27%
same,Population Hoechst High Intensity Objects (%),[3],45%
same,Population Membrane Permeable-Phenotype (%),[3],25%
same,Population Mitochondria Different-Phenotype (%),[3],7%
same,Population Mitotic Cells (%),[3],48%
same,Population Normal (%),[3],54%
same,Population Pyknosed Nuclei (%),[3],31%
same,Population Tubulin-Different-Phenotype (%),[3],74%
same,Total Cell Count,[3],179
same,Population Apoptotic (%),[4],0%
same,Population Fragmented Nuclei (%),[4],14%
same,Population Healthy Nuclei (%),[4],77%
same,Population Hoechst High Intensity Objects (%),[4],22%
same,Population Membrane Permeable-Phenotype (%),[4],3%
same,Population Mitochondria Different-Phenotype (%),[4],3%
same,Population Mitotic Cells (%),[4],100%
same,Population Normal (%),[4],77%
same,Population Pyknosed Nuclei (%),[4],8%
same,Population Tubulin-Different-Phenotype (%),[4],11%
same,Total Cell Count,[4],81
same,Population Apoptotic (%),[5],45%
same,Population Fragmented Nuclei (%),[5],21%
same,Population Healthy Nuclei (%),[5],64%
same,Population Hoechst High Intensity Objects (%),[5],9%
same,Population Membrane Permeable-Phenotype (%),[5],25%
same,Population Mitochondria Different-Phenotype (%),[5],6%
same,Population Mitotic Cells (%),[5],54%
same,Population Normal (%),[5],90%
same,Population Pyknosed Nuclei (%),[5],14%
same,Population Tubulin-Different-Phenotype (%),[5],58%
same,Total Cell Count,[5],171
same,Population Apoptotic (%),[6],0%
same,Population Fragmented Nuclei (%),[6],14%
same,Population Healthy Nuclei (%),[6],80%
same,Population Hoechst High Intensity Objects (%),[6],1%
same,Population Membrane Permeable-Phenotype (%),[6],5%
same,Population Mitochondria Different-Phenotype (%),[6],18%
same,Population Mitotic Cells (%),[6],100%
same,Population Normal (%),[6],98%
same,Population Pyknosed Nuclei (%),[6],5%
same,Population Tubulin-Different-Phenotype (%),[6],32%
same,Total Cell Count,[6],86
same,Population Apoptotic (%),[7],77%
same,Population Fragmented Nuclei (%),[7],34%
same,Population Healthy Nuclei (%),[7],46%
same,Population Hoechst High Intensity Objects (%),[7],42%
same,Population Membrane Permeable-Phenotype (%),[7],31%
same,Population Mitochondria Different-Phenotype (%),[7],18%
same,Population Mitotic Cells (%),[7],22%
same,Population Normal (%),[7],57%
same,Population Pyknosed Nuclei (%),[7],18%
same,Population Tubulin-Different-Phenotype (%),[7],72%
same,Total Cell Count,[7],166
same,Population Apoptotic (%),[8],14%
same,Population Fragmented Nuclei (%),[8],15%
same,Population Healthy Nuclei (%),[8],71%
same,Population Hoechst High Intensity Objects (%),[8],10%
same,Population Membrane Permeable-Phenotype (%),[8],5%
same,Population Mitochondria Different-Phenotype (%),[8],10%
same,Population Mitotic Cells (%),[8],85%
same,Population Normal (%),[8],89%
same,Population Pyknosed Nuclei (%),[8],13%
same,Population Tubulin-Different-Phenotype (%),[8],15%
same,Total Cell Count,[8],109
same,Population Apoptotic (%),[9],72%
same,Population Fragmented Nuclei (%),[9],30%
same,Population Healthy Nuclei (%),[9],58%
same,Population Hoechst High Intensity Objects (%),[9],8%
same,Population Membrane Permeable-Phenotype (%),[9],16%
same,Population Mitotic Cells (%),[9],27%
same,Population Normal (%),[9],91%
same,Population Pyknosed Nuclei (%),[9],11%
same,Population Tubulin-Different-Phenotype (%),[9],40%
same,Total Cell Count,[9],178
same,Population Apoptotic (%),[10],66%
same,Population Fragmented Nuclei (%),[10],17%
same,Population Healthy Nuclei (%),[10],79%
same,Population Hoechst High Intensity Objects (%),[10],10%
same,Population Membrane Permeable-Phenotype (%),[10],18%
same,Population Mitochondria Different-Phenotype (%),[10],2%
same,Population Mitotic Cells (%),[10],33%
same,Population Normal (%),[10],89%
same,Population Pyknosed Nuclei (%),[10],2%
same,Population Tubulin-Different-Phenotype (%),[10],32%
same,Total Cell Count,[10],114
same,Population Apoptotic (%),[11],100%
same,Population Fragmented Nuclei (%),[11],47%
same,Population Healthy Nuclei (%),[11],49%
same,Population Hoechst High Intensity Objects (%),[11],40%
same,Population Membrane Permeable-Phenotype (%),[11],45%
same,Population Mitochondria Different-Phenotype (%),[11],3%
same,Population Mitotic Cells (%),[11],0%
same,Population Normal (%),[11],59%
same,Population Pyknosed Nuclei (%),[11],2%
same,Population Tubulin-Different-Phenotype (%),[11],63%
same,Total Cell Count,[11],192
same,Population Fragmented Nuclei (%),[12],21%
same,Population Healthy Nuclei (%),[12],77%
same,Population Hoechst High Intensity Objects (%),[12],12%
same,Population Membrane Permeable-Phenotype (%),[12],5%
same,Population Normal (%),[12],87%
same,Population Pyknosed Nuclei (%),[12],1%
same,Population Tubulin-Different-Phenotype (%),[12],22%
same,Total Cell Count,[12],86
NC(=O)c1cccc(-c2cc(Nc3ccc(OC(F)(F)F)cc3)ncn2)c1,Population Apoptotic (%),[1],80%
same,Population Fragmented Nuclei (%),[1],30%
same,Population Healthy Nuclei (%),[1],53%
same,Population Hoechst High Intensity Objects (%),[1],10%
same,Population Membrane Permeable-Phenotype (%),[1],5%
same,Population Mitochondria Different-Phenotype (%),[1],6%
same,Population Mitotic Cells (%),[1],20%
same,Population Normal (%),[1],89%
same,Population Pyknosed Nuclei (%),[1],16%
same,Population Tubulin-Different-Phenotype (%),[1],5%
same,Total Cell Count,[1],205
same,Population Apoptotic (%),[2],20%
same,Population Fragmented Nuclei (%),[2],42%
same,Population Healthy Nuclei (%),[2],48%
same,Population Hoechst High Intensity Objects (%),[2],39%
same,Population Membrane Permeable-Phenotype (%),[2],11%
same,Population Mitochondria Different-Phenotype (%),[2],23%
same,Population Mitotic Cells (%),[2],80%
same,Population Normal (%),[2],60%
same,Population Pyknosed Nuclei (%),[2],9%
same,Population Tubulin-Different-Phenotype (%),[2],3%
same,Total Cell Count,[2],89
same,Population Apoptotic (%),[3],69%
same,Population Fragmented Nuclei (%),[3],20%
same,Population Healthy Nuclei (%),[3],61%
same,Population Hoechst High Intensity Objects (%),[3],7%
same,Population Membrane Permeable-Phenotype (%),[3],7%
same,Population Mitochondria Different-Phenotype (%),[3],3%
same,Population Mitotic Cells (%),[3],30%
same,Population Normal (%),[3],92%
same,Population Pyknosed Nuclei (%),[3],18%
same,Population Tubulin-Different-Phenotype (%),[3],6%
same,Total Cell Count,[3],231
same,Population Apoptotic (%),[4],60%
same,Population Fragmented Nuclei (%),[4],50%
same,Population Healthy Nuclei (%),[4],23%
same,Population Hoechst High Intensity Objects (%),[4],39%
same,Population Membrane Permeable-Phenotype (%),[4],0%
same,Population Mitochondria Different-Phenotype (%),[4],44%
same,Population Mitotic Cells (%),[4],40%
same,Population Normal (%),[4],60%
same,Population Pyknosed Nuclei (%),[4],26%
same,Population Tubulin-Different-Phenotype (%),[4],33%
same,Total Cell Count,[4],63
same,Population Apoptotic (%),[5],60%
same,Population Fragmented Nuclei (%),[5],26%
same,Population Healthy Nuclei (%),[5],59%
same,Population Hoechst High Intensity Objects (%),[5],12%
same,Population Membrane Permeable-Phenotype (%),[5],6%
same,Population Mitochondria Different-Phenotype (%),[5],7%
same,Population Mitotic Cells (%),[5],39%
same,Population Normal (%),[5],87%
same,Population Pyknosed Nuclei (%),[5],13%
same,Population Tubulin-Different-Phenotype (%),[5],11%
same,Total Cell Count,[5],194
same,Population Apoptotic (%),[6],50%
same,Population Fragmented Nuclei (%),[6],46%
same,Population Healthy Nuclei (%),[6],46%
same,Population Hoechst High Intensity Objects (%),[6],26%
same,Population Membrane Permeable-Phenotype (%),[6],12%
same,Population Mitochondria Different-Phenotype (%),[6],16%
same,Population Mitotic Cells (%),[6],50%
same,Population Normal (%),[6],73%
same,Population Pyknosed Nuclei (%),[6],6%
same,Population Tubulin-Different-Phenotype (%),[6],12%
same,Total Cell Count,[6],90
same,Population Apoptotic (%),[7],55%
same,Population Fragmented Nuclei (%),[7],26%
same,Population Healthy Nuclei (%),[7],53%
same,Population Hoechst High Intensity Objects (%),[7],5%
same,Population Membrane Permeable-Phenotype (%),[7],5%
same,Population Mitochondria Different-Phenotype (%),[7],5%
same,Population Mitotic Cells (%),[7],44%
same,Population Normal (%),[7],94%
same,Population Pyknosed Nuclei (%),[7],19%
same,Population Tubulin-Different-Phenotype (%),[7],11%
same,Total Cell Count,[7],237
same,Population Apoptotic (%),[8],40%
same,Population Fragmented Nuclei (%),[8],50%
same,Population Healthy Nuclei (%),[8],39%
same,Population Hoechst High Intensity Objects (%),[8],31%
same,Population Membrane Permeable-Phenotype (%),[8],21%
same,Population Mitochondria Different-Phenotype (%),[8],31%
same,Population Mitotic Cells (%),[8],60%
same,Population Normal (%),[8],68%
same,Population Pyknosed Nuclei (%),[8],10%
same,Population Tubulin-Different-Phenotype (%),[8],57%
same,Total Cell Count,[8],70
